Series [1] deals with ABCG2. Nature of the series: Therapeutic ratio of GI50 for growth inhibition of MDCK2 cells over expressing human ABCG2 to IC50 for inhibition of human ABCG2 expressed in MDCK2 cells co-expressing GFP. The following applies: dog, MDCK2 cells overexpressing human ABCG2.
Series [2] can be described thus: Cytotoxicity against MDCK2 cells assessed as reduction in cell viability after 72 hrs by MTT assay. In kind it is cell-based, Canis lupus familiaris, MDCK-II. The conditions noted are these: dog. In outline: (§1)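 MTT viability assay. Compound dilutions in culture medium (3.2 to 1000 µM as prepared). About 2,000 cells per well, 72 h at 37 °C, 5% CO2. Culture medium set as 100% and 10% DMSO as 0% viability. MTT added for 1 h, formazan dissolved in DMSO, absorbance read at 570 nm with 690 nm background. GI50 from nonlinear regression of absorbance vs log concentration; at least three independent experiments, duplicates, mean ± SEM.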
Background: Tetrazolium assays rely on reduction of a dye to a coloured formazan, in cell work by metabolically active cells.

Series [3] has as its system MDCK-II. The series is described as follows: Cytotoxicity against MDCK2 cells over expressing human ABCG2 at 10 uM assessed as reduction in cell viability after 72 hrs by MTT assay. The conditions noted are these: dog. In kind it is ADME, cell-based, Canis lupus familiaris. The method in brief:
(§2)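 Single-concentration screen at 10 µM in MDCK II BCRP and parental MDCK II cells. MTT assay, 72 h at 37 °C, 5% CO2. Viability referenced to culture medium (100%) and 10% DMSO (0%). Mean ± SEM of at least three independent experiments with duplicates.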

The next series deals with ABCB1. Nature of the series: Therapeutic ratio of GI50 for Growth inhibition of A2780/ADR cells over expressing human ABCB1 to IC50 for inhibition of human ABCB1 expressed in A2780/ADR cells preincubated for 30 mins followed by calcein AM addition and measured every 60 secs for 60 mins by fluorescence assay. The conditions noted are these: A2780/ADR cells overexpressing human ABCB1, probe calcein AM.

Series [4] concerns the target ATP-dependent translocase ABCB1 (Homo sapiens, UniProt P08183). Nature of the series: Inhibition of human ABCB1 expressed in A2780/ADR cells preincubated for 30 mins followed by calcein AM addition and measured every 60 secs for 60 mins by fluorescence assay. In kind it is cell-based. The method in brief:
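ABCB1 in A2780/ADR cells (kept resistant by one passage in 1 µM doxorubicin every 10 passages). 30,000 cells per well in Krebs-HEPES buffer, preincubated 30 min at 37 °C with inhibitor. Calcein AM added from a 3.125 µM solution. Fluorescence (ex 485, em 520 nm) read every 60 s for 60 min. Initial linear slopes vs log concentration fitted to give IC50.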

Series [5] has as its target T1, ABCG2 (Homo sapiens, UniProt Q9UNQ0).
T1 sequence (Q9UNQ0 whole entry): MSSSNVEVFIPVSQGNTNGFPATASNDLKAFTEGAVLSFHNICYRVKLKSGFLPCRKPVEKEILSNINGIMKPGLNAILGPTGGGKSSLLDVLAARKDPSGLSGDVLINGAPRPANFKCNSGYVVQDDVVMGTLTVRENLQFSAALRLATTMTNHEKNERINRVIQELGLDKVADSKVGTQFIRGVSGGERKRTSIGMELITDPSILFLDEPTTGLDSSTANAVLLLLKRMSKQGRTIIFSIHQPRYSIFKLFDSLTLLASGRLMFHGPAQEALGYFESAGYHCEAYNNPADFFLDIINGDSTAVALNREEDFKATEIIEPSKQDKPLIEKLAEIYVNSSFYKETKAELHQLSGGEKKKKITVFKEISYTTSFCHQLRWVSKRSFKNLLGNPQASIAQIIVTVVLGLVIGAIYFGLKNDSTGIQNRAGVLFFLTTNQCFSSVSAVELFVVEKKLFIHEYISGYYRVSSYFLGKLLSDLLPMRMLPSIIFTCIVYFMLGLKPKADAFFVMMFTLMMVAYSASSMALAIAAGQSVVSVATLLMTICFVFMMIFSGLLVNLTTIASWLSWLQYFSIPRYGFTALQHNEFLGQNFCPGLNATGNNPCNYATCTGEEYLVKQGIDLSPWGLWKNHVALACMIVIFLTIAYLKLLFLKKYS
The series is described as follows: Inhibition of human ABCG2 expressed in MDCK2 cells co-expressing GFP preincubated for 15 mins followed by pheophorbideA addition and measured after 2 hrs by flow cytometric analysis relative to control. In kind it is cell-based, MDCK-II. The following applies: probe pheophorbide A, read-out: Imax. For orientation: In flow cytometry, cells or beads pass a laser one at a time.

Series [6] deals with T2, Broad substrate specificity ATP-binding cassette transporter ABCG2 (Homo sapiens, UniProt Q9UNQ0).
T2 sequence (Q9UNQ0 whole entry): T1 sequence (Q9UNQ0 whole entry)
Nature of the series: Inhibition of human ABCG2 expressed in MDCK2 cells co-expressing GFP preincubated for 15 mins followed by pheophorbideA addition and measured after 2 hrs by flow cytometric analysis. The series is classed as cell-based, MDCK-II. In outline: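 Pheophorbide A added to 0.5 µM final and incubated 2 h. Read by flow cytometry (ex 488, em 695/50 nm); GFP expression checked at 525/30 nm. IC50 from 3- or 4-parameter logistic fit.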

Series [7] is described as follows: Cytotoxicity against human A2780 cells assessed as reduction in cell viability after 72 hrs by MTT assay.
Series [8] in a line: Cytotoxicity against MDCK2 cells over expressing human ABCG2 assessed as reduction in cell viability after 72 hrs by MTT assay. In kind it is ADME, cell-based, Canis lupus familiaris, MDCK-II. The conditions noted are these: dog, MDCK2 cells overexpressing human ABCG2. The method in brief:
as §1

The subject of series [9] is MDCK-II. The series is described as follows: Cytotoxicity against MDCK2 cells assessed as reduction in cell viability at 10 uM after 72 hrs by MTT assay. The series is classed as cell-based, Canis lupus familiaris. The conditions noted are these: dog. In outline:
as §2

The nature of series [10]: Cytotoxicity against human A2780/ADR cells over expressing ABCB1 assessed as reduction in cell viability after 72 hrs by MTT assay. In kind it is ADME, cell-based. The conditions noted are these: A2780/ADR cells overexpressing ABCB1. The method in brief:
as §1

A further series concerns ABCC1. Nature of the series: Therapeutic ratio of GI50 for Growth inhibition of MDCK2 cells over expressing human ABCC1 to IC50 for inhibition of human ABCC1 expressed in MDCK2 cells preincubated for 30 mins followed by calcein AM addition and measured every 60 secs for 60 mins by fluorescence assay. The following applies: dog, MDCK2 cells overexpressing human ABCC1, probe calcein AM.

Series [11] can be described thus: Cytotoxicity against MDCK cells over expressing ABCC1 assessed as reduction in cell viability after 72 hrs by MTT assay. In kind it is ADME, cell-based, Canis lupus familiaris, MDCK-II. The following applies: dog, MDCK cells overexpressing ABCC1. In outline: as §1

SMILES strings stand for the structures.

Sequence of ATP-dependent translocase ABCB1 (P08183 whole entry): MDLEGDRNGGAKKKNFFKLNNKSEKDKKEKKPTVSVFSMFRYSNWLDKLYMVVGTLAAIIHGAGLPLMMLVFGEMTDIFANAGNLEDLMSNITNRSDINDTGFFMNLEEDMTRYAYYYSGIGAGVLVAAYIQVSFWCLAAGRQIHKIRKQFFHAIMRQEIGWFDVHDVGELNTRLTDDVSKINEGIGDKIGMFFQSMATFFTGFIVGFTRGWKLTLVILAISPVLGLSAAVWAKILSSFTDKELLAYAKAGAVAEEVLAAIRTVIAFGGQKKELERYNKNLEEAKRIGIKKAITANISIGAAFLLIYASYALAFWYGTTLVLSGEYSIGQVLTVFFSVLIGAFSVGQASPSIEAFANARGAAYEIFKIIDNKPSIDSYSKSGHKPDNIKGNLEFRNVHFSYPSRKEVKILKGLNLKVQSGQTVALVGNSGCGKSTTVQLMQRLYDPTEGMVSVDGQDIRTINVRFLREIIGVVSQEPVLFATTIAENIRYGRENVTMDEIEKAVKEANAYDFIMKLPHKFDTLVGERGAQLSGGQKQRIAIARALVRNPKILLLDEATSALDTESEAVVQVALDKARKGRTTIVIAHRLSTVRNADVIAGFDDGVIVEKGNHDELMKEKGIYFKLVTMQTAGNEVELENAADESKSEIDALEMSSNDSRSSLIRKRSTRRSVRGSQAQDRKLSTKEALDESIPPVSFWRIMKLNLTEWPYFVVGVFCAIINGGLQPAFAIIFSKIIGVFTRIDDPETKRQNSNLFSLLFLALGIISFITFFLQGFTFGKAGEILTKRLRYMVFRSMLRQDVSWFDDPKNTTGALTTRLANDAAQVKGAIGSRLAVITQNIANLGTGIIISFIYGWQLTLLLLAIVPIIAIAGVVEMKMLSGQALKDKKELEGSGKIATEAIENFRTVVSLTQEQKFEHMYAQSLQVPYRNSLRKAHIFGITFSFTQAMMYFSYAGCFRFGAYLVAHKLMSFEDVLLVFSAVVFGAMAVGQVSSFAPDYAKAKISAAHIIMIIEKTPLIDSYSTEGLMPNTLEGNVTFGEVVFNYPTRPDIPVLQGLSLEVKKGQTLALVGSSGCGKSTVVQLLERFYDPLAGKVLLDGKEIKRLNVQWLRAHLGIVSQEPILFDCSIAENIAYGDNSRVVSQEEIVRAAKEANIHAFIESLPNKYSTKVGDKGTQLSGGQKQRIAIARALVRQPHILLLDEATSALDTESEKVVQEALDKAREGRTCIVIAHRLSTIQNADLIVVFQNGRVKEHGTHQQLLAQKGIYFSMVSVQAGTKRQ

By GI50 is commonly meant the concentration at which growth is held to half of that of the control. One may read the IC50 as the concentration needed to halve the response being measured. On to `Cc1cc(Nc2ccc3ncccc3c2)nc(-c2ccccc2)n1`, for which the selectivity ratio with ABCG2 [1] is 279; in the series with ABCB1, 5.6; in the series with ABCC1 it was 4.9. Besides, the GI50 at 72 h in [2] came to 38.4 µM; in [7], 22.6 µM; in [8], 42.1 µM; in series [10], 28.9 µM; in series [11] it was 35.4 µM. Moreover, the Activity entry in the series on MDCK-II [3] and with MDCK-II [9] was “Non-Toxic” throughout. In addition, the IC50 was 5.13 µM in [4] and 0.151 µM in [6]. Besides, at ABCG2 [5], the Emax at 2 h worked out at 79%.

(Values after ChEMBL document CHEMBL4725354 (J Med Chem, 2020).)
